Holding throughout (assay type): functional, organism-based
The subject of experiment [1] is Pseudomonas aeruginosa. Put plainly: Susceptibility testing against Pseudomonas aeruginosa PAE_NUH24; S=Susceptible. Put shortly:
(§1)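 Disk diffusion susceptibility profiling against a panel of empirically used antipseudomonal antibiotics. Each strain was categorised as susceptible (S) or intermediate (I).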

Experiment [2] has as its system Pseudomonas aeruginosa. Briefly: Susceptibility testing against Pseudomonas aeruginosa PAE_NUH21; S=Susceptible. In outline:
as §1

For experiment [3], the system named is Pseudomonas aeruginosa. Briefly: Susceptibility testing against Pseudomonas aeruginosa PAE_NUH18; S=Susceptible. Put shortly:
as §1

In experiment [4] the test system is Pseudomonas aeruginosa. Put plainly: Susceptibility testing against Pseudomonas aeruginosa PAE_NUH17; S=Susceptible. Put shortly: as §1
Experiment [5] relates to Pseudomonas aeruginosa. Put plainly: Susceptibility testing against Pseudomonas aeruginosa PAE_NUH20; S=Susceptible. Put shortly: as §1
Experiment [6] relates to Pseudomonas aeruginosa. Put plainly: Susceptibility testing against Pseudomonas aeruginosa PAE_NUH07; S=Susceptible. In outline: as §1
Experiment [7] concerns Pseudomonas aeruginosa. Put plainly: Susceptibility testing against Pseudomonas aeruginosa PAE_NUH02; S=Susceptible. In outline:
as §1

Experiment [8] relates to Pseudomonas aeruginosa. Briefly: Susceptibility testing against Pseudomonas aeruginosa PAE_NUH04; S=Susceptible. Put shortly: as §1
Experiment [9] relates to Pseudomonas aeruginosa. Put plainly: Susceptibility testing against Pseudomonas aeruginosa PAE_NUH06; S=Susceptible. Put shortly:
as §1

Experiment [10] relates to Pseudomonas aeruginosa. Put plainly: Susceptibility testing against Pseudomonas aeruginosa ATCC 27853; S=Susceptible. Put shortly:
as §1

In experiment [11] the test system is Pseudomonas aeruginosa. Put plainly: Susceptibility testing against Pseudomonas aeruginosa PAE_NUH01; S=Susceptible. In outline: as §1
The subject of experiment [12] is Pseudomonas aeruginosa. Put plainly: Susceptibility testing against Pseudomonas aeruginosa PAE_NUH05; S=Susceptible. Put shortly:
as §1

Experiment [13] deals with Pseudomonas aeruginosa. Put plainly: Susceptibility testing against Pseudomonas aeruginosa PAE_NUH19; S=Susceptible. Put shortly: as §1
The subject of experiment [14] is Pseudomonas aeruginosa. Briefly: Susceptibility testing against Pseudomonas aeruginosa PAE_NUH23; S=Susceptible. In outline: as §1
Experiment [15] concerns Pseudomonas aeruginosa. Put plainly: Susceptibility testing against Pseudomonas aeruginosa PAE_NUH03; S=Susceptible. Put shortly:
as §1

For experiment [16], the system named is Pseudomonas aeruginosa. Briefly: Susceptibility testing against Pseudomonas aeruginosa PAE_NUH25; S=Susceptible. Put shortly: as §1
Experiment [17] relates to Pseudomonas aeruginosa. Briefly: Susceptibility testing against Pseudomonas aeruginosa PAE_NUH22; S=Susceptible. In outline:
as §1

Experiment [18] deals with Pseudomonas aeruginosa. Briefly: Susceptibility testing against Pseudomonas aeruginosa PAE_NUH18; R=Resistant. In outline: (§2)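 Disk diffusion susceptibility profiling of P. aeruginosa reference and clinical isolates against empirically used antipseudomonal antibiotics. Each isolate was categorised as susceptible, intermediate or resistant.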
Experiment [19] concerns Pseudomonas aeruginosa. Briefly: Susceptibility testing against Pseudomonas aeruginosa PAE_NUH17; R=Resistant. Put shortly:
as §2

For experiment [20], the system named is Pseudomonas aeruginosa. Put plainly: Susceptibility testing against Pseudomonas aeruginosa PAE_NUH19; R=Resistant. In outline: as §2
For experiment [21], the system named is Pseudomonas aeruginosa. Put plainly: Susceptibility testing against Pseudomonas aeruginosa PAE_NUH01; R=Resistant. Put shortly: as §2
In experiment [22] the test system is Pseudomonas aeruginosa. Briefly: Susceptibility testing against Pseudomonas aeruginosa PAE_NUH24; R=Resistant. Put shortly:
as §2

The test system of experiment [23] is Pseudomonas aeruginosa. Put plainly: Susceptibility testing against Pseudomonas aeruginosa PAE_NUH06; R=Resistant. In outline:
as §2

Experiment [24] deals with Pseudomonas aeruginosa. Briefly: Susceptibility testing against Pseudomonas aeruginosa PAE_NUH03; R=Resistant. In outline: as §2
Experiment [25] deals with Pseudomonas aeruginosa. Put plainly: Susceptibility testing against Pseudomonas aeruginosa PAE_NUH22; R=Resistant. Put shortly: as §2
The test system of experiment [26] is Pseudomonas aeruginosa. Briefly: Susceptibility testing against Pseudomonas aeruginosa PAE_NUH23; R=Resistant. In outline: as §2
For experiment [27], the system named is Pseudomonas aeruginosa. Briefly: Susceptibility testing against Pseudomonas aeruginosa PAE_NUH04; R=Resistant. Put shortly: as §2
Experiment [28] concerns Pseudomonas aeruginosa. Briefly: Susceptibility testing against Pseudomonas aeruginosa PAE_NUH21; I=Intermediate. Put shortly: as §1
Experiment [29] relates to Pseudomonas aeruginosa. Briefly: Susceptibility testing against Pseudomonas aeruginosa PAE_NUH07; R=Resistant. In outline: as §2
Experiment [30] deals with Pseudomonas aeruginosa. Put plainly: Susceptibility testing against Pseudomonas aeruginosa PAE_NUH20; R=Resistant. Put shortly:
as §2

The test system of experiment [31] is Pseudomonas aeruginosa. Put plainly: Susceptibility testing against Pseudomonas aeruginosa PAE_NUH05; R=Resistant. Put shortly: as §2
In experiment [32] the test system is Pseudomonas aeruginosa. Briefly: Susceptibility testing against Pseudomonas aeruginosa PAE_NUH02; R=Resistant. In outline:
as §2

Experiment [33] relates to Pseudomonas aeruginosa. Briefly: Susceptibility testing against Pseudomonas aeruginosa PAE_NUH25; R=Resistant. In outline: as §2
The subject of experiment [34] is Pseudomonas aeruginosa. Briefly: Susceptibility testing against Pseudomonas aeruginosa PAE_NUH07; I=Intermediate. In outline: as §2

The structures appear in SMILES notation.

On to `CC(O)[C@H]1C(=O)N2C(C(=O)O)=C(SCCNC=N)C[C@H]12` (single isomer, unassigned), for which the Activity entry in experiment [1], in [2], in [3], in [4], in [5] and in experiment [6] was “Susceptible” throughout. The Activity result in experiment [7], in [8], in [9], in experiment [10], in [11] and in [12] was “Susceptible” in each case. Moreover, the Activity entry in experiment [13], in [14], in experiment [15], in [16] and in experiment [17] was “Susceptible” throughout.

On to `CN(C)[C@@H]1C(O)=C(C(N)=O)C(=O)[C@@]2(O)C(O)=C3C(=O)c4c(O)cccc4[C@@](C)(O)[C@H]3C[C@@H]12`, for which the Activity entry in [18] is recorded as “Resistant”; in [19] it was “Resistant”; in experiment [20] it was “Resistant”; in [21], “Resistant”; in [22], “Resistant”; in [10], “Susceptible”. Further, the Activity entry is “Resistant” in experiment [23]; “Resistant” in [24]; “Resistant” in [25]; “Resistant” in experiment [26]; “Resistant” in experiment [27]; “Partial resistance” in [28]. Moreover, the Activity entry in [29], in [30], in [31], in [32] and in experiment [33] was “Resistant” each time.

Regarding `CC(C)(O/N=C(\C(=O)N[C@@H]1C(=O)N2C(C(=O)[O-])=C(C[n+]3ccccc3)CS[C@H]12)c1csc(N)n1)C(=O)O`, the Activity result in experiment [1] is “Susceptible”; in experiment [2] it was “Susceptible”; in [34], “I”; in [3], “Susceptible”; in [4], “Susceptible”; in [5], “Susceptible”. Also, the Activity entry in experiment [21] is given as “Resistant”; in experiment [10], “Susceptible”; in [23] it was “Resistant”; in experiment [24], “Resistant”; in experiment [13], “Susceptible”; in experiment [14], “Susceptible”. Besides, the Activity result in experiment [27] was “Resistant”; in experiment [16], “Susceptible”; in experiment [31], “Resistant”; in experiment [32], “Resistant”; in [17], “Susceptible”.

These data come from ChEMBL document CHEMBL1143542, “Structure-activity relationships of bivalent aminoglycosides and evaluation of their microbiological activities” (2005).
